{"source": "ChEMBL document CHEMBL4819122", "about": "“Novel 4-(piperazin-1-yl)quinolin-2(1H)-one bearing thiazoles with antiproliferative activity through VEGFR-2-TK inhibition” (Bioorg Med Chem, 2021)", "key": {"MOLT-4": {"tested_on": "MOLT-4", "assay": "Cytotoxicity against human MOLT-4 assessed as growth inhibition at 10 uM by NCI protocol relative to control", "type": "functional", "conditions": "read-out: GI", "procedure,_shortened": "(§1)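 Run by NCI as a single-dose screen at 10 μM across the sixty-cell-line panel, which covers nine human tumour tissue types. The read-out is percent growth inhibition of treated cells relative to untreated cells.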"}, "SR": {"tested_on": "SR", "assay": "Cytotoxicity against human SR assessed as growth inhibition at 10 uM by NCI protocol relative to control", "type": "functional", "conditions": "read-out: GI", "procedure,_shortened": "(§2)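 Run by the NCI under its standard protocol: one dose of 10 μM against a sixty-line panel from nine human tumour tissues. Result given as percent growth inhibition of treated cells relative to untreated cells.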"}, "EKVX": {"tested_on": "EKVX", "assay": "Cytotoxicity against human EKVX assessed as growth inhibition at 10 uM by NCI protocol relative to control", "type": "functional", "conditions": "read-out: GI", "procedure,_shortened": "as §1"}, "HOP-92": {"tested_on": "HOP-92", "assay": "Cytotoxicity against human HOP-92 assessed as growth inhibition at 10 uM by NCI protocol relative to control", "type": "functional", "conditions": "read-out: GI", "procedure,_shortened": "as §1"}, "HCT-116": {"tested_on": "HCT-116", "assay": "Cytotoxicity against human HCT-116 assessed as growth inhibition at 10 uM by NCI protocol relative to control", "type": "functional", "conditions": "read-out: GI", "procedure,_shortened": "as §1"}, "SF-539": {"tested_on": "SF-539", "assay": "Cytotoxicity against human […] assessed as growth inhibition at 10 uM by NCI protocol relative to control", "type": "functional", "conditions": "read-out: GI", "procedure,_shortened": "as §1"}, "MDA-MB-435": {"tested_on": "MDA-MB-435", "assay": "Cytotoxicity against human MDA-MB-435 assessed as growth inhibition at 10 uM by NCI protocol relative to control", "type": "functional, cell-based", "procedure,_shortened": "as §1"}, "UACC-62": {"tested_on": "UACC-62", "assay": "Cytotoxicity against human UACC-62 assessed as growth inhibition at 10 uM by NCI protocol relative to control", "type": "functional", "conditions": "read-out: GI", "procedure,_shortened": "as §2"}, "IGROV-1": {"tested_on": "IGROV-1", "assay": "Cytotoxicity against human IGROVI assessed as growth inhibition at 10 uM by NCI protocol relative to control", "type": "functional", "conditions": "read-out: GI", "procedure,_shortened": "as §1"}, "786-0": {"tested_on": "786-0", "assay": "Cytotoxicity against human 786-0 assessed as growth inhibition at 10 uM by NCI protocol relative to control", "type": "functional", "conditions": "read-out: GI", "procedure,_shortened": "as §1"}, "A498": {"tested_on": "A498", "assay": "Cytotoxicity against human A498 assessed as growth inhibition at 10 uM by NCI protocol relative to control", "type": "functional", "conditions": "read-out: GI", "procedure,_shortened": "as §1"}, "CAKI-1": {"tested_on": "CAKI-1", "assay": "Cytotoxicity against human Caki1 assessed as growth inhibition at 10 uM by NCI protocol relative to control", "type": "functional", "conditions": "read-out: GI", "procedure,_shortened": "as §1"}, "UO-31": {"tested_on": "UO-31", "assay": "Cytotoxicity against human UO31 assessed as growth inhibition at 10 uM by NCI protocol relative to control", "type": "functional", "conditions": "read-out: GI", "procedure,_shortened": "as §2"}, "T47D [1]": {"tested_on": "T47D", "assay": "Cytotoxicity against human T-47D assessed as growth inhibition at 10 uM by NCI protocol relative to control", "type": "functional", "conditions": "read-out: GI", "procedure,_shortened": "as §2"}, "MDA-MB-468": {"tested_on": "MDA-MB-468", "assay": "Cytotoxicity against human MDA-MB-468 assessed as growth inhibition at 10 uM by NCI protocol relative to control", "type": "functional", "conditions": "read-out: GI", "procedure,_shortened": "as §1"}, "T47D [2]": {"tested_on": "T47D", "assay": "Cytotoxicity against human T47D cells assessed as reduction in cell viability after 3 hrs by MTT assay"}, "MCF10": {"tested_on": "MCF10", "assay": "Cytotoxicity against human MCF10 cells assessed as reduction in cell viability after 3 hrs by MTT assay", "conditions": "MCF10, 3 h"}, "T47D [3]": {"tested_on": "T47D", "assay": "Induction of cell cycle arrest in human T47D cells assessed as increase in accumulation at G0/G1 phase after 24 hrs by propidium iodide/Annexin V staining based FACScan flow cytometry(reference value: 52.59%)", "type": "functional"}, "T47D [4]": {"tested_on": "T47D", "assay": "Induction of cell cycle arrest in human T47D cells assessed as increase in accumulation at S phase after 24 hrs by propidium iodide/Annexin V staining based FACScan flow cytometry(reference value: 34.62%)", "type": "functional"}, "T47D [5]": {"tested_on": "T47D", "assay": "Induction of cell cycle arrest in human T47D cells assessed as increase in accumulation at G2/M phase after 24 hrs by propidium iodide/Annexin V staining based FACScan flow cytometry(reference value: 12.79%)", "type": "functional"}, "T47D [6]": {"tested_on": "T47D", "assay": "Induction of cell cycle arrest in human T47D cells assessed as increase in accumulation at pre G1 phase after 24 hrs by propidium iodide/Annexin V staining based FACScan flow cytometry(reference value: 2.61%)", "type": "functional"}, "T47D [7]": {"tested_on": "T47D", "assay": "Induction of apoptosis in human T47D cells assessed as total apoptotic cells after 24 hrs by Annexin V-FITC/propidium iodide staining based flow cytometric analysis (reference value: 2.61 %)", "type": "functional"}, "T47D [8]": {"tested_on": "T47D", "assay": "Induction of apoptosis in human T47D cells assessed as early apoptotic cells after 24 hrs by Annexin V-FITC/propidium iodide staining based flow cytometric analysis (reference value: 0.66 %)", "type": "functional"}, "T47D [9]": {"tested_on": "T47D", "assay": "Induction of apoptosis in human T47D cells assessed as late apoptotic cells after 24 hrs by Annexin V-FITC/propidium iodide staining based flow cytometric analysis (reference value: 0.21 %)", "type": "functional"}, "T47D [10]": {"tested_on": "T47D", "assay": "Induction of apoptosis in human T47D cells assessed as necrotic cells after 24 hrs by Annexin V-FITC/propidium iodide staining based flow cytometric analysis (reference value: 1.74%)", "type": "functional"}}, "note": "Active and inactive are the calls of the source. No cut-off for these calls is given here."}
{"smiles": "O=C(CN1CCN(c2cc(=O)[nH]c3ccc(F)cc23)CC1)Nc1nc(-c2ccccc2)cs1", "values": [{"measurement": "inhibition of growth at 10 µM", "setting": "MOLT-4", "result": 13.3, "unit": "%"}, {"measurement": "inhibition of growth at 10 µM", "setting": "SR", "result": 21.2, "unit": "%"}, {"measurement": "inhibition of growth at 10 µM", "setting": "EKVX", "result": 14.6, "unit": "%"}, {"measurement": "inhibition of growth at 10 µM", "setting": "HOP-92", "result": 10.9, "unit": "%"}, {"measurement": "inhibition of growth at 10 µM", "setting": "HCT-116", "result": 16, "unit": "%"}, {"measurement": "inhibition of growth at 10 µM", "setting": "SF-539", "result": 13.3, "unit": "%"}, {"measurement": "growth inhibition (GI)", "setting": "MDA-MB-435", "result": "inactive"}, {"measurement": "inhibition of growth at 10 µM", "setting": "UACC-62", "result": 14.4, "unit": "%"}, {"measurement": "inhibition of growth at 10 µM", "setting": "IGROV-1", "result": 16.1, "unit": "%"}, {"measurement": "inhibition of growth at 10 µM", "setting": "786-0", "result": 10.3, "unit": "%"}, {"measurement": "inhibition of growth at 10 µM", "setting": "A498", "result": 27.9, "unit": "%"}, {"measurement": "inhibition of growth at 10 µM", "setting": "CAKI-1", "result": 17.4, "unit": "%"}, {"measurement": "inhibition of growth at 10 µM", "setting": "UO-31", "result": 24.2, "unit": "%"}, {"measurement": "inhibition of growth at 10 µM", "setting": "T47D [1]", "result": 29.6, "unit": "%"}, {"measurement": "inhibition of growth at 10 µM", "setting": "MDA-MB-468", "result": 12.5, "unit": "%"}, {"measurement": "IC50", "setting": "T47D [2]", "result": 7.2, "unit": "µM"}, {"measurement": "IC50", "setting": "MCF10", "result": 39.4, "unit": "µM"}, {"measurement": "Activity", "setting": "T47D [3]", "result": 41.31, "unit": "%"}, {"measurement": "Activity", "setting": "T47D [4]", "result": 52.39, "unit": "%"}, {"measurement": "Activity", "setting": "T47D [5]", "result": 6.3, "unit": "%"}, {"measurement": "Activity", "setting": "T47D [6]", "result": 43.05, "unit": "%"}, {"measurement": "Activity", "setting": "T47D [7]", "result": 43.05, "unit": "%"}, {"measurement": "Activity", "setting": "T47D [8]", "result": 2.31, "unit": "%"}, {"measurement": "Activity", "setting": "T47D [9]", "result": 27.88, "unit": "%"}, {"measurement": "Activity", "setting": "T47D [10]", "result": 12.86, "unit": "%"}]}
